Screening data deposited in PubChem by several laboratories.
Diaph inh CS = inhibits diaphorase or chemically oxidizes, flagging diaphorase assay artifacts; diaphorase resazurin-to-resorufin fluorescence, NADH, 16 min; bacterial (C. kluyveri) enzyme, not human; inhibition, % at 20 µM; actives 0.69% (n = 190,000); AID 1217;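 active means primary screen inhibition at 20 µM above a set limit, cut at about 50% in these data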;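 further: plate controls were DMSO with full reaction for no effect and wells lacking NADH for full effect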
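System: Bacterial diaphorase enzyme (C. kluyveri) | Incubation: 16-min room-temperature incubation before reading | Benchmarks: No-NADH positive control and DMSO neutral control | Measured by: Resorufin fluorescence 544/590 nm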
G6PDH CS = counter-screen for G6PDH assay hits: L. mesenteroides G6PDH inhibition | Purified L. mesenteroides G6PDH, diaphorase/resazurin coupled fluorescence, 45 min | inhibition, % at 5 µM | actives 0.12% (n = 200,000)
Diaph act CS = diaphorase activation or chemical reduction counter-screen. Diaphorase/resazurin coupled assay, resorufin fluorescence, 16 min; hits give high values; 1 = vehicle wells, 0 = NADH-free wells. activation factor at 20 µM. actives 0.005% (n = 190,000). AID 1229;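 active means diaphorase activity raised at least twofold by the compound at 20 µM; inactive means activation factor below 2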
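Test system: Clostridium kluyveri diaphorase, purified enzyme. Buffer or medium: 50 mM HEPES pH 7.4 buffer plus MgCl2 and Tween 20. Also added: 0.114 mM NADH and 0.1 mM resazurin, final amounts. Dosing: compound 20 µM once, DMSO 1%. Schedule: 16 min enzyme reaction, ambient temperature. Detection: fluorescence of resorufin, 544 nm excitation, 590 nm emission.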
Lmaj promast = inhibitors of Leishmania major promastigote growth; Leishmania major promastigotes, resazurin fluorescence viability; inhibition, % at 10 µM; actives 9% (n = 200,000); AID 1063;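 further: promastigotes grown with compound for 44 hours at 28 °C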
WT yeast gro inh = growth inhibition of WT yeast, mitochondrial fusion screen. inhibition, % at 10 µM. actives 2.1% (n = 190,000). mitochondrial fusion phenotypic screen, WT strain; in the data active means inhibition above about 58%; tested in S. cerevisiae
Starred values were filed as active, the others as inactive. An excerpt weighted towards active compounds, which were near 11% of everything screened. Unless noted, no stated cut-off is given here; in the data, active means inhibition above about 50%; inactive means the rest.

SMILES	Diaph inh CS	G6PDH CS	Diaph act CS	Lmaj promast	WT yeast gro inh
COc1ccc(/C=C/C(=O)NC(=S)Nc2cc3oc4ccccc4c3cc2OC)cc1	12.2	8.0	0.9	50.1*	-15.8
COc1ccc(OC)c(NC(=O)C(=O)NNC(=O)COc2ccc(Br)cc2C)c1	32.0	19.1	0.7	-5.7	2.4
CCOC(=O)Cc1csc(NC(=O)CSc2nnc3ccccn23)n1	14.0	1.8	0.9	-4.3	-15.8
COc1cc(S(=O)(=O)Nc2cccc(C)c2)ccc1N=Cc1c(C)[nH]n(-c2ccccc2)c1=O	14.3	-20.0	0.9	56.9*	-12.5
Cc1ccc(NC(=O)c2ccc(F)cc2)cc1S(=O)(=O)N1CCCCCC1	0.0	3.6	1	48.7	18.3
O=C(CS(=O)(=O)c1cn(Cc2ccc(F)cc2)c2ccccc12)N1CCOCC1	69.2*	7.8	0.3	-1.5	9.4
Cc1ccc2nc(-c3ccccc3)c(CN3CCN(c4ccccc4F)CC3)n2c1	5.2	3.5	0.9	79.8*	82.6*
CCOc1cc(CNCCCN2CCOCC2)ccc1OCC(=O)NC(C)(C)C	-4.1	5.0	1	0.5	-5.0
Cc1ccc2sc(N(CCCN(C)C)C(=O)c3nc4ccccc4s3)nc2c1C	-17.2	-7.6	1.2	37.1	58.6*
CCCNC(=O)CN(C)CC(=O)Nc1ccccc1C#N	6.7	0.5	0.9	-5.3	-15.3
COC(=O)c1cn(CC(=O)Nc2ccc(F)cc2)c2ccccc12	0.0	10.5	1	-3.7	-12.4
C=C(C)CNC(=S)N/N=C/C1=CCC2CC1C2(C)C (configuration not stated)	16.7	-2.5	0.8	99.7*	64.0
CN1CCc2c(sc3c2C(=O)NC(c2cn(Cc4ccccc4)c4ccccc24)N3)C1 (configuration not stated)	-8.3	-65.1	1.1	100.4*	-5.6
Cc1csc(NC(=O)c2cccn2C)n1	8.4	7.1	0.9	-0.4	84.9*
COc1cccc(-c2nnc(Nc3nc4c(F)cccc4s3)o2)c1	-14.6	13.0	1.1	1.3	11.2
CC(C(=O)NC1CCCc2ccccc21)N1CCN(c2ccc(F)cc2)CC1 (configuration not stated)	10.4	14.9	0.9	69.8*	18.7
COc1ccc(C(=O)Oc2c(CN3CCOCC3)cc(Cl)c3cccnc23)cc1	14.1	9.6	0.9	96.8*	-12.9
Cc1cccn2c(=O)c(/C=C(\C#N)S(=O)(=O)c3ccccc3)c(Oc3ccc(Cl)cc3)nc12	10.4	-5.2	0.9	47.1	59.9*
O=C(N/N=C\c1ccc([N+](=O)[O-])s1)c1cncc(Br)c1	24.5	0.3	0.8	100.2*	42.1
COc1ccc2c(c1)C=C(C(=O)NCc1ccc(Cl)cc1)CO2	27.3	-1.9	0.7	22.5	67.9*
CC(Oc1ccccc1)C(=O)NNS(=O)(=O)c1ccc([N+](=O)[O-])cc1 (configuration not stated)	2.9	7.0	1	-7.5	5.2
CCOC(=O)c1c(-c2ccccc2)csc1NC(=O)CSc1nnc(C)s1	21.1	7.9	0.8	7.1	49.9
O=C(Nc1nc(-c2cc(Cl)sc2Cl)cs1)c1ccccc1	16.4	-4.6	0.8	12.5	67.5*
N#Cc1c(NCCN)nc(-c2ccccc2)c2c1CCCC2	-0.7	6.7	1	84.5*	-0.1
Cc1ccc(-c2cc3c(n2-c2ccc(C(=O)O)cc2)CCCC3=O)cc1	10.8	11.9	0.9	-5.6	-10.0
SMILES	Diaph inh CS	G6PDH CS	Diaph act CS	Lmaj promast	WT yeast gro inh
Cc1ccnc(NC(=O)C2CCN(S(=O)(=O)c3cccc4nonc34)CC2)c1	6.6	-1.2	0.9	98.5*	-27.3
Cc1c(Cl)cccc1NC(=O)Nc1ccccc1C(N)=O	18.3	10.3	0.8	-4.7	10.5
COc1ccc(C(=O)NCC(c2cccnc2)N2CCN(c3ccc(F)cc3)CC2)cc1OC (configuration not stated)	6.0	4.5	0.9	96.6*	-6.5
CCOc1ccc(NC(=O)CSc2nnc(Cn3cnc4ccccc43)n2C)cc1	-15.9	9.3	1.2	-3.0	-1.4
COc1ccc(C)cc1NC(=O)NC1CCN(Cc2ccccc2)CC1	6.3	-10.1	0.9	64.8*	8.4
Cc1cccc(N2C(=O)C(CC(=O)Nc3cccc(F)c3)N(CCc3ccncc3)C2=O)c1 (configuration not stated)	0.3	1.5	1	6.9	-3.9
Cc1cccc(N2C(=O)C(Oc3ccc(Cl)cc3Cl)C2C=O)c1C (configuration not stated)	16.3	4.8	0.8	100.0*	75.4*
COc1ccc(/C=N/OCC(=O)N2CC3(C)CC2CC(C)(C)C3)cc1OC (configuration not stated)	8.3	-7.1	0.9	64.7*	6.4
O=C(COC(=O)c1cc2ccccc2cc1O)Nc1cccnc1Cl	5.4	0.5	0.9	62.9*	-36.9
COc1ccc2nc(C)cc(SCC(=O)N/N=C/c3ccc(O)c(O)c3)c2c1	33.8	3.2	0.7	15.2	2.0
COC(=O)c1ccc(C(C(=O)NC2CCCCC2)N(C(=O)Cc2cccs2)C2CC2)cc1 (configuration not stated)	9.7	6.6	0.9	-3.9	19.5
O=C(O)c1c2c(nc3ccccc13)/C(=C/c1ccc(O)cc1)CC2	69.3*	0.8	0.3	-4.1	-8.5
S=C1NC(c2cccs2)=CC(c2ccc(Br)cc2)N1 (configuration not stated)	24.4	-2.5	0.8	0.9	71.9*
Nc1nc2n(n1)C(c1cccc(Cl)c1)CC(c1ccc(F)cc1)N2 (configuration not stated)	18.4	1.9	0.8	40.4	-10.5
O=C(NCCCN1CCCC1=O)c1ccc2c(=O)n(-c3ccccc3F)c(=S)[nH]c2c1	10.9	-0.7	0.9	-2.0	-13.4
C=CCNC(=O)c1cccc(NS(=O)(=O)c2ccc(Cl)cc2)c1	8.6	-1.2	0.9	1.0	2.8
Cc1ccc2[nH]c3c(N4CCN(Cc5ccc6c(c5)OCO6)CC4)ncnc3c2c1	12.0	-1.6	0.9	62.1*	-6.7
COc1cccc(NC(=S)NCCN2CCOCC2)c1	9.7	-9.3	0.9	-6.5	-10.9
O=c1nc(NCc2ccccc2Cl)cn[nH]1	1.3	12.4	1	-0.2	-1.4
CC(C)C(=O)N1CCC(CN=Cc2c(O)n(C3CCCCC3)c(=O)n(C3CCCCC3)c2=O)CC1	28.2	2.1	0.7	100.0*	77.5*
N#Cc1c2ccc(O)cc2n2ccccc12	40.1	34.8	0.6	100.4*	-13.3
CC(C)(C)[C@H]1C=C(C(=O)N2CCN(Cc3ccccc3)CC2)O[C@@H](OCc2ccc(CO)cc2)C1	37.2	13.2	0.6	17.6	72.2*
CCOC(=O)Cn1cnc(-c2ccc([N+](=O)[O-])cc2)c1	10.5	1.2	0.9	12.1	-4.7
O=C(CSc1nc2ccccc2s1)Nc1cc(S(=O)(=O)N2CCOCC2)ccc1O	1.2	-5.3	1	-3.9	-16.3
O=C(NCCc1ccccc1)C1CCC(CNc2nc(=S)[nH]c3ccccc23)CC1 (configuration not stated)	-7.1	-4.0	1.1	6.2	-7.7
C[C@@H](CN1C2=NC[C@H](Cc3ccccc3)N2C[C@H]1Cc1ccc(O)cc1)NC(=O)CCC1CCCCC1	2.7	6.1	1	-2.5	2.0
